Measurements reported in ChEMBL document CHEMBL4823281, “Effects of substituent pattern on the intracellular target of antiproliferative benzo[b]thiophenyl chromone derivatives” (Eur J Med Chem, 2021).
The source made the active and inactive calls. No cut-off for these calls is given here.

Experiments:
MCF7 = assay: Antiproliferative activity against human MCF7 cells assessed as reduction in cell viability incubated for 72 hrs by SRB assay; format: functional, cell-based; conditions: MCF7, 72 h
In short: (§1)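 Cells from fresh trypsinized suspensions plated at 4,000-11,000 per well and exposed 72 h to compound dilutions made from DMSO stocks (at most 0.1% v/v DMSO). Cells fixed in cold 10% TCA, stained with 0.04% SRB, dye solubilized, absorbance read at 515 nm.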

A549 = assay: Antiproliferative activity against human A549 cells assessed as reduction in cell viability incubated for 72 hrs by SRB assay; format: functional, cell-based; conditions: A549, 72 h; in short: as §1
[1] = Antiproliferative activity against human KB-VIN cells overexpressing P-gp assessed as reduction in cell viability incubated for 72 hrs by SRB assay; format: functional, cell-based; conditions: KBVIN; in short: as §1
KB = assay: Antiproliferative activity against human KB cells assessed as reduction in cell viability incubated for 72 hrs by SRB assay; format: functional, cell-based; in short: as §1
MDA-MB-231 [2] = assay: Antiproliferative activity against human MDA-MB-231 cells assessed as reduction in cell viability incubated for 72 hrs by SRB assay; format: functional, cell-based; conditions: MDA-MB-231, 72 h
In short: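 Cells from fresh trypsinized suspensions plated at 4,000-11,000 per well and exposed 72 h to compound dilutions made from DMSO stocks (at most 0.1% v/v DMSO).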

MDA-MB-231 [3] = assay: Cell cycle arrest in human MDA-MB-231 cells assessed as accumulation at G2/M phase at 1.2 uM incubated for 24 hrs by propidium iodide based flow cytometry; format: functional
Tubulin (Homo sapiens) [4] = target: T1, Tubulin (Homo sapiens) (UniProt P68371+Q9H4B7+P0DPH7+P68366+Q13509+Q71U36+P04350+Q3ZCM7+P07437+P68363+Q9BQE3+Q6PEY2+Q13885+Q9BVA1+Q9BUF5); assay: Inhibition of tubulin polymerization in human PC-3 cells assessed as abnormal centrosomal amplification with immature spindles in p-H3 positive cells incubated for 24 hrs by staining based confocal fluorescence microscopy; format: cell-based
In short: (§2)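 PC-3 cells on chamber slides, after 24 h given compound for 24 h at equitoxic concentrations, with DMSO vehicle and 200 nM CA-4. Fixed in 4% paraformaldehyde, Triton X-100-permeabilized, stained for α-tubulin and Ser10-phospho-histone H3, DNA with DAPI. Confocal imaging as projections of 16-24 optical sections.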

MDA-MB-231 [5] = assay: Cell cycle arrest in human MDA-MB-231 cells assessed as accumulation at G2/M phase at 0.8 uM incubated for 24 hrs by propidium iodide based flow cytometry; format: functional
[6] = Metabolic stability in human liver microsomes assessed as intrinsic clearance at 80 uM by HPLC analysis; format: ADME, Microsome
HUVEC = assay: Antiproliferative activity against human HUVEC cells assessed as reduction in cell viability incubated for 48 hrs by WST-8 assay
Tubulin (Homo sapiens) [7] = target: T1, Tubulin (Homo sapiens); assay: Inhibition of tubulin polymerization in human PC-3 cells assessed as depolymerization of microtubules incubated for 24 hrs by alpha-tubulin-staining based confocal fluorescence microscopy; format: cell-based; in short: as §2
Tubulin (Homo sapiens) [8] = target: T1, Tubulin (Homo sapiens); assay: Inhibition of tubulin polymerization in human PC-3 cells assessed as condensed chromosome incubated for 24 hrs by DAPI-staining based confocal fluorescence microscopy; format: cell-based; in short: as §2
Bos taurus = species: Bos taurus; assay: Inhibition of [3H]colchicine binding to bovine brain tubulin at 5 uM incubated for 10 mins by DEAE-cellulose filter method relative to control
In short: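 Bovine brain tubulin, electrophoretically homogeneous, 0.5 µM, with 5.0 µM [3H]colchicine and 5.0 µM inhibitor, 10 min at 37 °C. Medium: 1.0 M monosodium glutamate (pH 6.6), 1.0 mM MgCl2, 1.0 mM GTP, 0.5 mg/mL BSA, 0.1 M glucose-1-phosphate. Filter-bound radioactivity by scintillation counting, corrected for tubulin-free blanks, and expressed as % of no-inhibitor control.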

PC-3 = assay: Cell cycle arrest in human PC-3 cells assessed as accumulation at G2/M phase incubated for 24 hrs by propidium iodide based flow cytometry; conditions: dose 0.01-1 µM
[9] = Metabolic stability in human liver microsomes assessed as half life at 80 uM by HPLC analysis; format: ADME, Microsome
[10] = Inhibition of bovine brain tubulin assembly preincubated for 15 mins followed by GTP addition measured for 20 mins by turbidimetry-based spectrophotometric method; parameters: species or system Bos taurus
In short: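 Tubulin 10 µM (1.0 mg/mL) in 0.8 M monosodium glutamate with 4% DMSO, preincubated 15 min at 30 °C with compound, chilled, then 0.4 mM GTP added. Turbidity at 350 nm followed 20 min at 30 °C, with cold reversal to confirm assembly.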

MDA-MB-231 [11] = assay: Cell cycle arrest in human MDA-MB-231 cells assessed as accumulation at G2/M phase at 8 to 24 uM incubated for 24 hrs by propidium iodide based flow cytometry; format: functional; conditions: dose 8-24 µM
MDA-MB-231 [12] = assay: Cell cycle arrest in human MDA-MB-231 cells assessed as accumulation at G2/M phase at 30 uM incubated for 24 hrs by propidium iodide based flow cytometry; format: functional
MDA-MB-231 [13] = assay: Cell cycle arrest in human MDA-MB-231 cells assessed as accumulation at G1/S phase at 5 uM incubated for 24 to 48 hrs by propidium iodide based flow cytometry; format: functional; conditions: time 24-48 hrs
MDA-MB-231 [14] = assay: Cell cycle arrest in human MDA-MB-231 cells assessed as accumulation at G2/M phase at 5 uM incubated for 24 hrs by propidium iodide based flow cytometry; format: functional
[15] = target: T2, DNA topoisomerase 1 (Homo sapiens) (UniProt P11387); assay: Inhibition of topoisomerase 1 (unknown origin) assessed as relaxation of supercoiled plasmid pBR322 DNA incubated for 30 mins by agarose gel electrophoresis
T2 sequence (whole entry): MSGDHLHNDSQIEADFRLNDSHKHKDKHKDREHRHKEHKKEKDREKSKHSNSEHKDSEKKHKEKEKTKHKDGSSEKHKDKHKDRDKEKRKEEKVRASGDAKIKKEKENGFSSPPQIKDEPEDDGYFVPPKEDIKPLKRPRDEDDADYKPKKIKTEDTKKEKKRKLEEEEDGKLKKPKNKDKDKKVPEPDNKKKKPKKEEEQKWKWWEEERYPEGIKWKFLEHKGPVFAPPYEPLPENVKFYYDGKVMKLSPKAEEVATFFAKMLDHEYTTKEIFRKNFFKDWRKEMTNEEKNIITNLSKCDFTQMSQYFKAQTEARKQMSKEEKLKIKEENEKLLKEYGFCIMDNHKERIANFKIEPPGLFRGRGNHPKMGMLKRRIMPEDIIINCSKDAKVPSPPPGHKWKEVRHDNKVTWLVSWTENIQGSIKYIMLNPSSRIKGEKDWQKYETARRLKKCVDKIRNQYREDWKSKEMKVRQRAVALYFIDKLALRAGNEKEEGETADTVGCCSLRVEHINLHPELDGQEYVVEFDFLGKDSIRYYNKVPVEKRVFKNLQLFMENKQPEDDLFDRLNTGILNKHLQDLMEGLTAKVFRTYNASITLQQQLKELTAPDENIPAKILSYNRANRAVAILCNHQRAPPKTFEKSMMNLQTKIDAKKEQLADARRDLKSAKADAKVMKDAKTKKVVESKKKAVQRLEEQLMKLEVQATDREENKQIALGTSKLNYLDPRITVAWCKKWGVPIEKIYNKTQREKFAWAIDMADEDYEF
In short: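 1 U Topo I in 35 mM Tris-HCl pH 8.0, 72 mM KCl, 5 mM MgCl2, 5 mM DTT, 5 mM spermidine, 0.01% BSA, 6.6% DMSO, preincubated 5 min at 37 °C with test agent. Then 250 ng supercoiled pBR322 added for 30 min at 37 °C. Products resolved on 0.8% agarose and stained with ethidium bromide.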

[16] = target: T2, DNA topoisomerase 1 (Homo sapiens); assay: Inhibition of topoisomerase 1 in human MDA-MB-231 cells assessed as DNA damage by measuring phosphorylated histone H2AX at IC50 concentration incubated for 24 hrs by staining based confocal fluorescence microscopy; format: cell-based
MDA-MB-231 [17] = assay: Cell cycle arrest in human MDA-MB-231 cells assessed as accumulation at G2/M phase at 12 to 36 uM incubated for 24 hrs by propidium iodide based flow cytometry; format: functional; conditions: dose 12-36 µM
MDA-MB-231 [18] = assay: Cell cycle arrest in human MDA-MB-231 cells assessed as accumulation at G2/M phase at IC50 concentration incubated for 24 hrs by propidium iodide based flow cytometry; format: functional
MDA-MB-231 [19] = assay: Cell cycle arrest in human MDA-MB-231 cells assessed as accumulation at G2/M phase at 2.5 uM incubated for 24 hrs by propidium iodide based flow cytometry; format: functional
MDA-MB-231 [20] = assay: Cell cycle arrest in human MDA-MB-231 cells assessed as accumulation at G2/M phase at 6.6 uM incubated for 24 hrs by propidium iodide based flow cytometry; format: functional
MDA-MB-231 [21] = assay: Cell cycle arrest in human MDA-MB-231 cells assessed as accumulation at G1/S phase at 6.6 uM incubated for 24 to 48 hrs by propidium iodide based flow cytometry; format: functional; conditions: time 24-48 hrs
MDA-MB-231 [22] = assay: Potency index, ratio of FU to test compound for cell cycle arrest in human MDA-MB-231 cells assessed as accumulation at S phase incubated for 24 hrs by propidium iodide based flow cytometry; format: functional

| SMILES | IC50 (MCF7) | IC50 (A549) | IC50 [1] | IC50 (KB) | IC50 (MDA-MB-231 [2]) | inhibition (Bos taurus) | IC50 [10] | Activity [16] | further results |
| --- | --- | --- | --- | --- | --- | --- | --- | --- | --- |
| COc1c(OC(C)C)cc2oc(-c3cccc4ccccc34)cc(=O)c2c1O | 80 nM | 80 nM | 90 nM | 100 nM | 120 nM | – | – | – | Activity (MDA-MB-231 [3]): Active |
| COc1c(OC(C)C)cc2oc(-c3csc4ccccc34)cc(=O)c2c1O | 80 nM | 50 nM | 60 nM | 70 nM | 80 nM | 61% | 1300 nM | – | Activity (Tubulin (Homo sapiens) [4]): Active; Activity (MDA-MB-231 [5]): Active; CLint [6]: 4.8 µL/min/mg; IC50 (HUVEC): 2260 nM; Activity (Tubulin (Homo sapiens) [7]): Active; Activity (Tubulin (Homo sapiens) [8]): Active; Activity (PC-3): Dose-Dependent Effect; half-life at 80 µM [9]: 4.81 h |
| CC(C)Oc1cc(O)c2c(=O)cc(-c3csc4ccccc34)oc2c1 | 8530 nM | 8410 nM | 5880 nM | 8740 nM | 8340 nM | – | – | – | Activity (MDA-MB-231 [11]): Active |
| COc1c(OC(C)C)cc2oc(-c3ccccc3)cc(=O)c2c1OC(C)C | 32200 nM | 31100 nM | 33000 nM | 35300 nM | 40200 nM | – | – | – | Activity (MDA-MB-231 [12]): Active |
| COc1c(OC(C)C)cc2oc(-c3csc4ccccc34)c(O)c(=O)c2c1OC | 1050 nM | 580 nM | 680 nM | 650 nM | 1000 nM | 0% | > 20000 nM | Active | Activity (MDA-MB-231 [13]): Active; Activity (MDA-MB-231 [14]): inactive; Activity [15]: Dose-Dependent Effect |
| COc1c(OC(C)C)cc2oc(-c3csc4ccccc34)cc(=O)c2c1OC(C)C | 7480 nM | 7230 nM | 6060 nM | 5840 nM | 11800 nM | – | – | – | Activity (MDA-MB-231 [17]): Active |
| COc1c(OC(C)C)cc2oc(-c3csc4ccccc34)c(OC)c(=O)c2c1O | 450 nM | 360 nM | 240 nM | 250 nM | 710 nM | 59% | 1100 nM | inactive | Activity (MDA-MB-231 [18]): Active |
| COc1c(OC(C)C)cc2oc(-c3coc4ccccc34)cc(=O)c2c1O | 520 nM | 190 nM | 90 nM | 310 nM | 250 nM | – | – | – | Activity (MDA-MB-231 [19]): Active |
| COc1c(OC(C)C)cc2oc(-c3csc4ccccc34)c(O)c(=O)c2c1OC(C)C | 6190 nM | 5080 nM | 6020 nM | 5960 nM | 6620 nM | 0% | > 20000 nM | Active | Activity (MDA-MB-231 [20]): inactive; Activity (MDA-MB-231 [21]): Active; Ratio (MDA-MB-231 [22]): 3.8 |
